The target in data set [1] is T1, Hdm2 (Homo sapiens, UniProt Q00987). To be noted: cited from earlier work.
For data set [2], the system named is p53 and Hdm2 in RPE cells. The data set is described as follows: Cellular p53 and Hdm2 levels in RPE cells by immunoblotting. To be noted: for effect on cellular p53 and Hdm2 levels: 1–10 µM, immunoblotting; for effect on cellular p53 and Hdm2 levels / concentration exhibiting greatest increase in p53 and Hdm2: 8 h; for concentration exhibiting greatest increase in p53 and Hdm2: similar to 50 µM ALLN.

The target in data set [3] is T1, Hdm2. Briefly: Hdm2 electrochemiluminescence assay. The conditions noted are these: for activity in Hdm2 assay: isolated from Hdm2-inhibitory fractions. The format is biochemical.
For data set [4], the system named is p53 in U2OS cells. The format is cell-based, human. To be noted: U2OS co-transfected with p53 and Hdm2; 8 h; 50 µM ALLN or 3–15 µM 5.
In data set [5] the test system is Hdm2 in p53^−/−mdm2^−/− mouse embryo fibroblasts. The format is cell-based. To be noted: 10 µM, 8 h; Hdm2 under p53-independent CMV promoter.
A short description of data set [6]: Stability of the compound observed while conducting experiments. The format is physicochemical.
The test system of data set [7] is RPE cells. The data set is described as follows: Cell death by trypan blue exclusion, parental RPE cells. The format is cell-based, human. The conditions noted are these: 3–25 µM, 17 h.
For data set [8], the system named is HCT116-p53^+ and HCT116-p53^− cells. The data set is described as follows: Killing of HCT116-p53+ compared to HCT116-p53- cells. The format is cell-based, human. The conditions noted are these: HCT116-p53+ vs HCT116-p53−; data not shown.
The test system of data set [9] is U2OS-pG13 cells (p53-responsive luciferase reporter). Briefly: p53-responsive luciferase reporter assay in U2OS-pG13 cells. The format is cell-based, human. The conditions noted are these: 1–10 µM, 22 h. An outline of the steps:
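U2OS-pG13 cells carry endogenous wild-type p53 and a stably expressed p53-responsive luciferase reporter (pG13). They were incubated for 22 h with test compound at 1–10 µM, with adriamycin at 1 µg/ml as reference. Cells were lysed in reporter lysis buffer and spun at 14,000 g for 20 min. Supernatant luciferase was read as RLU. Values are mean and standard deviation of three independent experiments.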

The subject of data set [10] is C8 cells. The data set is described as follows: Cell death by trypan blue exclusion, wild-type p53 MEFs. The format is cell-based, mouse. The conditions noted are these: 5–20 µM, 20 h.
Data set [11] relates to p53 in HCT116 colon carcinoma cells. The data set is described as follows: ALLN-induced ubiquitylated p53 in HCT116 cells expressing wild-type p53. The format is cell-based, human. To be noted: treatment with both 5 and ALLN; data not shown.
In data set [12] the test system is A9 cells. Briefly: Cell death by trypan blue exclusion, p53-deficient MEFs. The format is cell-based, mouse. To be noted: 5–20 µM, 20 h.
Data set [13] deals with C8 cells. The data set is described as follows: PARP cleavage by immunoblotting, C8 cells. The conditions noted are these: 5–20 µM, 14 h. The format is cell-based, mouse. (A western blot detects proteins with antibodies after separation by electrophoresis.)
Data set [14] relates to RPE-E1A cells. The data set is described as follows: Cell death by trypan blue exclusion, RPE-E1A cells. The format is cell-based, human. The conditions noted are these: 3–25 µM, 17 h.

Consider seven compounds from publication PMC2718708 (Bioorganic & medicinal chemistry, 2008).

SMILES strings stand for the structures. Entries after “also recorded” stand apart in the source; their conditions may differ. Where a SMILES comes first, the peptide text is derived from it. [ ]: non-standard residue; d: D form. Nle = CCCC[C@H](N)C(=O)O

T1 sequence (Q00987 whole entry): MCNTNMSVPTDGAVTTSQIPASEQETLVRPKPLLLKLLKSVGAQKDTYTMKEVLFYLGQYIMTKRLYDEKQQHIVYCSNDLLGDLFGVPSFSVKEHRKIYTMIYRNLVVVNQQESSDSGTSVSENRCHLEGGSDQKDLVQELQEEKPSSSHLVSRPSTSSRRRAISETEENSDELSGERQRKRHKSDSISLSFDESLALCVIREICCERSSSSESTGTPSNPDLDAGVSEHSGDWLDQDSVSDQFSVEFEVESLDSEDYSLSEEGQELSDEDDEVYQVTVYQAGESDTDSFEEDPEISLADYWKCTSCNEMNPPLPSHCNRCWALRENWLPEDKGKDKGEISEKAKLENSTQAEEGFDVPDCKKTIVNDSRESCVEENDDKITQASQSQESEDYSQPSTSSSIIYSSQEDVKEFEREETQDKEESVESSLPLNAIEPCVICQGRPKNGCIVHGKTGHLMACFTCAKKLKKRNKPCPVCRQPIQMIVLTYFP

Consider `c1ccc2c3ccn4cc5c(cc4c-3nc2c1)CCCC5` [sempervirine], for which, in [1], the “inhibition of auto-ubiquitylation of Hdm2” value was “inhibits auto-ubiquitylation of Hdm2”.

As to `COc1cc(CCN(C)C)c2c(c1O)SSSSS2` [Compound 1, Isolissoclinotoxin B], in data set [2] (RPE cells, at 1 µM), the “effect on p53 levels” value is on record as “did not increase p53 levels”. Besides, in data set [2] (at 10 µM), the “toxicity to RPE cells” value is “toxic”.

On to `COc1c(C)c(CCN(C)C)c2c(c1OC)SSSSS2` [Compound 3, N,N-dimethyl-5-methylvaracin], for which the “effect on cellular p53 and Hdm2 levels” value in [2] (RPE cells) was “no discernable cellular effects”. The “activity in Hdm2 assay” value in data set [3] is “very little activity”.

Turning to `COc1cc(CCN)c2c(c1OC)SSSSS2` [Compound 2, varacin], in data set [2] (RPE cells), the “effect on cellular p53 and Hdm2 levels” value is listed as “no discernable cellular effects”. In addition, the “activity in Hdm2 assay” value in data set [3] is given as “very little activity”.

Regarding `CCCC[C@@H](C=O)NC(=O)[C@H](CC(C)C)NC(=O)[C@H](CC(C)C)NC(C)=O` [ALLN, N-acetyl-leucyl-leucyl-norleucinal, reference compound] (Ac-Leu-Leu-[Nle]-aldehyde), in [4], the “effect on p53 degradation / p53 level” value was “accumulation of p53” and the “ubiquitylated forms of p53” value is listed as “higher molecular weight forms of the protein indicative of ubiquitylation”.

Consider `CSC1=C(CCN)c2nc3ccccc3c3ccnc(c23)C1=O` [Compound 4, Diplamine B], for which, in data set [2] (RPE cells), the “effect on cellular p53 and Hdm2 levels” value was “increased p53 and Hdm2 in cells in a dose-dependent manner”; the “concentration exhibiting greatest increase in p53 and Hdm2” value came out at 10 µM. Moreover, in data set [5], the “effect on cellular Hdm2” value was “increased Hdm2; also recorded: stabilized Hdm2 in MEFs”. In [6], the “stability” value was “fairly unstable and degraded over time”.

On to `NCCc1c2c(c3nccc4c3c1Nc1ccccc1-4)OCS2` [Compound 5, Lissoclinidine B], for which the cell death entry in data set [7] was “no effect”; in data set [10], “marked increase in cell death; also recorded: selectively kills cells expressing wild-type p53”; in [12] it was “relatively resistant”; in data set [14], “clear dose-dependent increase in cell death; also recorded: selectively kills transformed cells”. Moreover, in data set [4], the “effect on p53 degradation / p53 level” value is reported as “blocked p53 degradation in a dose-dependent manner; also recorded: inhibits Hdm2-mediated p53 degradation”. Besides, the “ubiquitylated forms of p53” value in [4] is reported as “absent”. Also, the p53-dependent killing result in data set [8] is reported as “p53-dependent killing”. The “luciferase activity (p53-dependent transactivation)” value in data set [9] is given as “dose-dependent increase in luciferase activity; also recorded: activates p53 transcription”. Further, in [2] (RPE cells), the “effect on cellular p53 and Hdm2 levels” value was “increased p53 and Hdm2 in cells in a dose-dependent manner”. The “concentration exhibiting greatest increase in p53 and Hdm2” value in data set [2] (RPE cells) amounted to 10 µM. In data set [5], the “effect on cellular Hdm2” value was “increased Hdm2; also recorded: stabilized Hdm2 in MEFs”. Also, in data set [11], the “effect on ALLN-induced ubiquitylated p53” value is given as “prevented the accumulation of ALLN-induced ubiquitylated p53”. Besides, the IC50 – broadly, the midpoint of a concentration-inhibition curve – in data set [3] is 98.1 ± 6 µM. The “PARP cleavage (apoptosis)” value in data set [13] is given as “cleavage of the poly (ADP-ribose) polymerase (PARP) was observed; also recorded: induces apoptosis in C8 cells”.
